{"source": "ChEMBL document CHEMBL1137574", "about": "“Synthesis and structure-activity relationship for a novel class of potent and selective carbamate-based inhibitors of hormone selective lipase with acute in vivo antilipolytic effects” (J Med Chem, 2007)", "key": {"Cholinesterase": {"biological_target": "Cholinesterase (Homo sapiens, UniProt P06276)", "sequence (P06276 whole entry)": "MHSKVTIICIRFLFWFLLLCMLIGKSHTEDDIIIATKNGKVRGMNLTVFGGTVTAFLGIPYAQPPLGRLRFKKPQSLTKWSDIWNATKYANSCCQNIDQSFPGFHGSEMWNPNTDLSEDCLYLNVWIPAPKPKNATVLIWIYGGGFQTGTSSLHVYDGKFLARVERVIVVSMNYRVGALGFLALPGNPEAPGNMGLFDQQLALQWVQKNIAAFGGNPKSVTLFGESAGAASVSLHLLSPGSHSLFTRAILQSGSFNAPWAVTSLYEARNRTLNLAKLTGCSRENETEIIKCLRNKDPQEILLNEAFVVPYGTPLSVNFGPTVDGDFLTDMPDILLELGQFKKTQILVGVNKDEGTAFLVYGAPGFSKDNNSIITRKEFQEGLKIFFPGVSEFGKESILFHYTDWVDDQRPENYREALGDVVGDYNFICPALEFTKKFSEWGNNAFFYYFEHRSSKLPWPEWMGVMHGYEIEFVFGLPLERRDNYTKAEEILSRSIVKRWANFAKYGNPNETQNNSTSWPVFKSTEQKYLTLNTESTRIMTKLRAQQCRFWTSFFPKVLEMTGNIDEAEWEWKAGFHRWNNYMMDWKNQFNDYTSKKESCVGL", "test": "Inhibition of butyrylcholine esterase"}, "Homo sapiens [1]": {"species_on_record": "Homo sapiens", "test": "Inhibition of butyrylcholine lipase"}, "[2]": {"test": "Drug level in Sprague-Dawley rat at 10 mg/kg, po after 1 hr", "assay_type": "ADME, organism-based", "set-up": "dose 10 mg/kg, route oral", "conditions": "in vivo, read-out: Drug uptake", "method_in_brief": "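Overnight-fasted male Sprague-Dawley rats received 10 mg/kg p.o. (n = 4). Plasma from orbital blood was collected into EDTA/NaF tubes, stored at -80 °C, and drug measured by turbulent-flow chromatography–MS/MS against plasma calibration curves (10-3000 ng/mL).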"}, "Rattus norvegicus [3]": {"tested_on": "Rattus norvegicus", "test": "Reduction of glycerol in Sprague-Dawley rat at 10 mg/kg, po", "assay_type": "ADME, organism-based", "set-up": "dose 10 mg/kg, route oral; scale not given: the % may be the effect or the level left", "conditions": "in vivo", "method_in_brief": "(§1)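 Male Sprague-Dawley rats, 12 weeks old, fasted overnight; single 10 mg/kg p.o. dose (n = 4 per group; vehicle n = 8). Orbital plexus blood under isoflurane taken at baseline (0.5 h predose) and 1, 3 and 5 h postdose into EDTA tubes with 0.1% NaF. Plasma glycerol measured on an automated analyzer as the antilipolytic endpoint.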"}, "Hormone-sensitive lipase": {"biological_target": "T1, Hormone-sensitive lipase (Homo sapiens, UniProt Q05469)", "T1 sequence (Q05469 whole entry)": "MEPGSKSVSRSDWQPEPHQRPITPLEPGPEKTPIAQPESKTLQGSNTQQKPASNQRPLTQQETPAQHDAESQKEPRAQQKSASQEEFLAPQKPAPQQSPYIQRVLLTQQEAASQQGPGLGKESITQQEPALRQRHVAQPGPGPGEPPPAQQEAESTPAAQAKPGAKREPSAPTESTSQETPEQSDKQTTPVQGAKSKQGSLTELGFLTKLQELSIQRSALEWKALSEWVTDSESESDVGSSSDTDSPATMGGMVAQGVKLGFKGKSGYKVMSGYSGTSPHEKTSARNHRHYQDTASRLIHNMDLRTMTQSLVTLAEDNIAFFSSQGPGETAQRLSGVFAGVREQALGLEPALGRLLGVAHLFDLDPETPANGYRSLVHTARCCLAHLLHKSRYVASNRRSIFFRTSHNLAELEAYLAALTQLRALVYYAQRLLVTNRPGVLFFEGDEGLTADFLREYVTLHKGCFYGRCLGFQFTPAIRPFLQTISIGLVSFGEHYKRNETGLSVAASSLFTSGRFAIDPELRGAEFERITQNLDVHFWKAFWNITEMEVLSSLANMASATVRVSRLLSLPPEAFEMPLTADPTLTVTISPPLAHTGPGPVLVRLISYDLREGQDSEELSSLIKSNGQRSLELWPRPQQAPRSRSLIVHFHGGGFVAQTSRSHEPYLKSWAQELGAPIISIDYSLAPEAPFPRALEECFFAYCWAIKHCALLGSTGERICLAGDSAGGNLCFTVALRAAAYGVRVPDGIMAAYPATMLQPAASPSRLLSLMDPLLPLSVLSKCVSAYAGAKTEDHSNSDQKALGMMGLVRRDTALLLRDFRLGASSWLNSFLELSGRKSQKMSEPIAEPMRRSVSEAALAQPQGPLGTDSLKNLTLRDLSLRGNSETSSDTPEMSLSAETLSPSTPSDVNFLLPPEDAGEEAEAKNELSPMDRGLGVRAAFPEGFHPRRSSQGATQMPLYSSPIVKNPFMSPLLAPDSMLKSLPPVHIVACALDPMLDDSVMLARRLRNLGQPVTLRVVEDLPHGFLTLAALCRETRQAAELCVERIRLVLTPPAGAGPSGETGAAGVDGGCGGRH", "test": "Inhibition of recombinant human hormone-sensitive lipase"}, "[4]": {"biological_target": "T2, Lipoprotein lipase (Bos taurus) (UniProt P11151)", "T2 sequence (whole entry)": "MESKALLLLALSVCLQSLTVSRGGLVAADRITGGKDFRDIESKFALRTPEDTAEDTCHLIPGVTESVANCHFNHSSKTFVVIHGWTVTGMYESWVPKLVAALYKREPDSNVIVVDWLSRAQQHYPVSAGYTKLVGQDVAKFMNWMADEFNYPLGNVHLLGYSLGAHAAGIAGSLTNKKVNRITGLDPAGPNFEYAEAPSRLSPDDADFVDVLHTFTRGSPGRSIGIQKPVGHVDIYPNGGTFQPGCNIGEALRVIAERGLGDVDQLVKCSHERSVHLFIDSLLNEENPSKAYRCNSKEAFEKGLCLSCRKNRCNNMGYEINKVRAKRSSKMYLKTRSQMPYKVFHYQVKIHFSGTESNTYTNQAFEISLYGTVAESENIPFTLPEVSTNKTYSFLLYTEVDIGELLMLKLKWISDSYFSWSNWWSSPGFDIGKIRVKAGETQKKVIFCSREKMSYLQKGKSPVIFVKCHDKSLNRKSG", "test": "Inhibition of bovin lipoprotein lipase", "method_in_brief": "(§2)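 Lipase inhibition (pancreatic, bovine lipoprotein, human hepatic) used a fluorochrome (NBD)-labelled triacylglyceride substrate. Inhibitor at six concentrations, 5-fold dilutions from a maximum of 100 µM, each point the mean of two measurements. IC50 from sigmoidal variable-slope nonlinear regression.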"}, "Cytochrome P450 2C9": {"biological_target": "Cytochrome P450 2C9 (Homo sapiens, UniProt P11712)", "sequence (P11712 whole entry)": "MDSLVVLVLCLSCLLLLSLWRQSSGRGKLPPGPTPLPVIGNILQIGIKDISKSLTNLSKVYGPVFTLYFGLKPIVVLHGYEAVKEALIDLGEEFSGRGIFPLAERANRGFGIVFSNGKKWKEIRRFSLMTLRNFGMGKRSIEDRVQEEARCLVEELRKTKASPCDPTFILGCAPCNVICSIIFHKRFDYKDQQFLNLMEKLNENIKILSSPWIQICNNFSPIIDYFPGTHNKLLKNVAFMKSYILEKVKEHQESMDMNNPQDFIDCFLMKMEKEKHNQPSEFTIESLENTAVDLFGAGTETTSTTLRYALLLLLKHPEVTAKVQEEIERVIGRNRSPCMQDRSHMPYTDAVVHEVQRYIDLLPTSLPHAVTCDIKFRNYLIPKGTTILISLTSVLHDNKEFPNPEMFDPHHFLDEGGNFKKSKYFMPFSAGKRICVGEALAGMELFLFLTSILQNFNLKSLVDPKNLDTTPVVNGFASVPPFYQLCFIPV", "test": "Inhibition of CYP2C9 in human liver microsome", "assay_type": "ADME", "conditions": "microsomes"}, "Cytochrome P450 2D6": {"biological_target": "Cytochrome P450 2D6 (Homo sapiens, UniProt P10635)", "sequence (P10635 whole entry)": "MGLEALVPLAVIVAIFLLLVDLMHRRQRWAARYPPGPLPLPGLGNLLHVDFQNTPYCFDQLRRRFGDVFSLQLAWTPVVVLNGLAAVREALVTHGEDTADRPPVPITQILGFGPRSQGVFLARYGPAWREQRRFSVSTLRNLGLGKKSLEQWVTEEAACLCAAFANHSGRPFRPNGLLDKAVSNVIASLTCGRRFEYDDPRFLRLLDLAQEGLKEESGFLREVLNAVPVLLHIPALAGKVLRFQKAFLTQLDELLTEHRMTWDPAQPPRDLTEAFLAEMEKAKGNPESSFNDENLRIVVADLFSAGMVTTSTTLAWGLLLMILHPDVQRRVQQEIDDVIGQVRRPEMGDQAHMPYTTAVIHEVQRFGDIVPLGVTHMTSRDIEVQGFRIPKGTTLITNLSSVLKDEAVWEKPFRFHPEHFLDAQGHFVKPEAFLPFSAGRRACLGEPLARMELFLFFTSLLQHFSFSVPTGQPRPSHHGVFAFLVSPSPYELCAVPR", "test": "Inhibition of CYP2D6 in human liver microsome", "assay_type": "ADME", "conditions": "microsomes", "method_in_brief": "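Pooled human liver microsomes (0.1 mg, ≥15 donors) incubated 10 min at 37 °C with 1 mM NADPH and test compound at 20 µM, in triplicate. Substrates at Km: CYP1A2, 14C-phenacetin 40 µM; CYP2D6, 14C-dextromethorphan 3 µM. Conversion read by charcoal extraction then scintillation counting of the supernatant.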"}, "Homo sapiens [5]": {"species_on_record": "Homo sapiens", "test": "Inhibition of acetylcholine lipase"}, "[6]": {"biological_target": "T3, Hepatic triacylglycerol lipase (Homo sapiens) (UniProt P11150)", "T3 sequence (whole entry)": "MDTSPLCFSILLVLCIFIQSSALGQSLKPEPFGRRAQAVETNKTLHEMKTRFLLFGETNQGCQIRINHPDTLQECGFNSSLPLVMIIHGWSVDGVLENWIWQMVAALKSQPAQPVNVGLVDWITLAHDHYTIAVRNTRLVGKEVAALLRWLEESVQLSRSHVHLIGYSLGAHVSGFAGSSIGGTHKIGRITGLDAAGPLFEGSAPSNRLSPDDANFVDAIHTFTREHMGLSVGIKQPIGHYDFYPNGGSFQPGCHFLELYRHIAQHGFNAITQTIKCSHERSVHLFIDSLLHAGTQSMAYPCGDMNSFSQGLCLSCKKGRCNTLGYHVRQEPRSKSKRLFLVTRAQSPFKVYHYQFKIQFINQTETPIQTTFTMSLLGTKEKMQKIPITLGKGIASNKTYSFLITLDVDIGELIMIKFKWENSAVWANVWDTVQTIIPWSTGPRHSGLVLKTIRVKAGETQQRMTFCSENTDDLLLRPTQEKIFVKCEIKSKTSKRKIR", "test": "Inhibition of hepatic lipase", "method_in_brief": "as §2"}, "Rattus norvegicus [7]": {"tested_on": "Rattus norvegicus", "test": "Antilipolytic activity in Sprague-Dawley rat at 10 mg/kg, po", "assay_type": "ADME, organism-based", "set-up": "dose 10 mg/kg, route oral", "conditions": "in vivo", "method_in_brief": "as §1"}}, "note": "Activity calls are given as the source filed them. No cut-off for these calls is given here.", "data": [{"smiles": "O=C(Oc1ccc(Oc2ccc(C(F)(F)F)cn2)cc1)N1CCC(CO)CC1", "values": [{"measurement": "IC50", "setting": "Cholinesterase", "value": "> 50", "unit": "µM"}, {"measurement": "Activity", "setting": "Homo sapiens [1]", "value": "inactive"}, {"measurement": "concentration at 1 h", "setting": "[2]", "value": 379, "unit": "ng/mL"}, {"measurement": "Activity", "setting": "Rattus norvegicus [3]", "value": 59, "unit": "%"}, {"measurement": "IC50", "setting": "Hormone-sensitive lipase", "value": 0.11, "unit": "µM"}, {"measurement": "Activity", "setting": "[4]", "value": "inactive"}, {"measurement": "Activity", "setting": "Cytochrome P450 2C9", "value": "Not Active"}, {"measurement": "Activity", "setting": "Cytochrome P450 2D6", "value": "Not Active"}, {"measurement": "Activity", "setting": "Homo sapiens [5]", "value": "inactive"}, {"measurement": "Activity", "setting": "[6]", "value": "inactive"}, {"measurement": "Activity", "setting": "Rattus norvegicus [7]", "value": "Active"}]}, {"smiles": "O=C(Oc1ccc(Oc2ccc(C(F)(F)F)cn2)cc1)N1CCC(O)CC1", "values": [{"measurement": "IC50", "setting": "Cholinesterase", "value": "> 50", "unit": "µM"}, {"measurement": "Activity", "setting": "Homo sapiens [1]", "value": "inactive"}, {"measurement": "concentration at 1 h", "setting": "[2]", "value": 3200, "unit": "ng/mL"}, {"measurement": "Activity", "setting": "Rattus norvegicus [3]", "value": 42, "unit": "%"}, {"measurement": "IC50", "setting": "Hormone-sensitive lipase", "value": 0.5, "unit": "µM"}, {"measurement": "Activity", "setting": "[4]", "value": "inactive"}, {"measurement": "Activity", "setting": "Cytochrome P450 2C9", "value": "Not Active"}, {"measurement": "Activity", "setting": "Cytochrome P450 2D6", "value": "Not Active"}, {"measurement": "Activity", "setting": "Homo sapiens [5]", "value": "inactive"}, {"measurement": "Activity", "setting": "[6]", "value": "inactive"}, {"measurement": "Activity", "setting": "Rattus norvegicus [7]", "value": "Active"}]}]}
